Reference: ChEMBL document CHEMBL1149318, “(Z)- and (E)-[2-Fluoro-2-(hydroxymethyl)cyclopropylidene]methylpurines and -pyrimidines, a new class of methylenecyclopropane analogues of nucleosides: synthesis and antiviral activity” (J Med Chem, 2004)

Key:
Human gammaherpesvirus 4 [1] = assay: Inhibition of EBV replication in Daudi cells by VCA ELISA; format: functional, organism-based; conditions: human gammaherpesvirus 4, Daudi
Outline: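 Viral capsid antigen (VCA) ELISA in Daudi cells; EC50 from capsid antigen signal. Cytotoxicity measured in CEM cells.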

[2] = Cytotoxicity against Daudi cells; format: cell-based; conditions: human
Human gammaherpesvirus 4 [3] = assay: Inhibition of EBV replication in H1 cells by DNA hybridization assay; format: functional, organism-based; conditions: human gammaherpesvirus 4, H1
Outline: (§1)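 EBV DNA hybridization assay in Daudi or H-1 cells; EC50 derived from viral DNA signal. Cytotoxicity for these EBV assays measured in CEM cells.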

CCRF-CEM = assay: Cytotoxicity against CEM cells; format: functional; conditions: Homo sapiens
Human alphaherpesvirus 3 = assay: Inhibition of VZV replication in HFF cells by CPE assay; format: functional, organism-based; conditions: Human alphaherpesvirus 3, HFF
[4] = tested on: Human immunodeficiency virus 1; assay: Inhibition of HIV1 LAI replication in MT2 by CPE assay; format: functional, organism-based; conditions: Human immunodeficiency virus 1, LAI
Outline: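 HIV-1 LAI, 100 TCID50, used to infect MT-2 (2 × 10^3) or MT-4 (3 × 10^4) cells, which are then cultured with test analogue. EC50 read by MTT assay on day 7 (MT-2) or day 5 (MT-4). Assays run in duplicate.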

[5] = Cytotoxicity against MT2 cells; format: cell-based; conditions: human
Outline: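 Uninfected MT-2 (2 × 10^3 cells) or MT-4 (3 × 10^4 cells) cultured with analogues. Viability read by MTT assay after day 7 (MT-2) or day 5 (MT-4). Run in duplicate.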

Hepatitis B virus = assay: Inhibition of HBV replication in 2.2.15 cells by DNA hybridization assay; format: functional, organism-based; conditions: HepG2 2.2.15
Outline: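 HBV in 2.2.15 cells; viral DNA quantified by DNA hybridization to give EC50.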

[6] = Cytotoxicity against Vero cells; format: cell-based; conditions: chlorocebus sabaeus
[7] = Cytotoxicity against HFF cells; format: cell-based; conditions: human
Human betaherpesvirus 5 [8] = assay: Inhibition of HCMV Towne replication in HFF cells by plaque reduction assay; format: functional, organism-based; conditions: Human betaherpesvirus 5, Towne
Outline: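 Plaque reduction assay in HFF culture with HCMV Towne strain; cytotoxicity by neutral red uptake.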

[9] = Cytotoxicity against HFF cells by visual cytotoxicity; format: cell-based; conditions: human
Outline: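 HFF cultures exposed to analogues. Cytotoxicity scored visually.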

Human betaherpesvirus 5 [10] = assay: Inhibition of HCMV AD169 replication in HFF cells by CPE inhibition assay; format: functional, organism-based; conditions: Human betaherpesvirus 5, AD169, HFF
Outline: (§2)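 Cytopathic effect inhibition assay in HFF culture (HCMV AD169; HSV-1 and HSV-2). Cytotoxicity by neutral red uptake.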

[11] = Cytotoxicity against HFF cells by neutral red uptake assay; format: cell-based; conditions: human
Outline: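 Human foreskin fibroblast (HFF) cultures, as used for the HCMV assays, exposed to analogues. Cytotoxicity read by neutral red uptake.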

Human alphaherpesvirus 1 [12] = assay: Inhibition of HSV1 replication in BSC1 cells by ELISA; format: functional, organism-based; conditions: Human alphaherpesvirus 1, BSC-1
Outline: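 HSV-1 in BSC-1 cells, read by ELISA; cytotoxicity determined in KB cells.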

Human alphaherpesvirus 1 [13] = assay: Inhibition of HSV1 in HFF cells by CPE assay; format: functional, organism-based; conditions: Human alphaherpesvirus 1, HFF; outline: as §2
Human alphaherpesvirus 2 = assay: Inhibition of HSV2 in HFF cells by CPE assay; format: functional, organism-based; conditions: Human alphaherpesvirus 2, HFF; outline: as §2
[14] = Inhibition of HSV2 in Vero cells by plaque reduction assay; format: cell-based; conditions: Chlorocebus sabaeus
Outline: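 Plaque reduction assay in Vero cells with HSV-1 or HSV-2.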

Human alphaherpesvirus 1 [15] = assay: Inhibition of HSV1 in Vero cells by plaque reduction assay; conditions: Human alphaherpesvirus 1, Vero
Human gammaherpesvirus 4 [16] = assay: Inhibition of EBV replication in Daudi cells by DNA hybridization assay; format: functional, organism-based; conditions: human gammaherpesvirus 4, Daudi; outline: as §1

Row | Compound | EC50 (Human gammaherpesvirus 4 [1]) | CC50 [2] | EC50 (Human gammaherpesvirus 4 [3]) | CC50 (CCRF-CEM) | EC50 (Human alphaherpesvirus 3) | EC50 [4] | CC50 [5] | EC50 (Hepatitis B virus) | CC50 [6] | CC50 [7] | EC50 (Human betaherpesvirus 5 [8]) | CC50 [9] | EC50 (Human betaherpesvirus 5 [10]) | CC50 [11] | EC50 (Human alphaherpesvirus 1 [12]) | EC50 (Human alphaherpesvirus 1 [13]) | EC50 (Human alphaherpesvirus 2) | EC50 [14] | EC50 (Human alphaherpesvirus 1 [15]) | EC50 (Human gammaherpesvirus 4 [16])
1 | Nc1nc2c(ncn2/C=C2/CC2(F)CO)c(=O)[nH]1 (stereo not given) | 4.8 µM | > 199 µM | > 20 µM | > 100 µM | > 79.6 µM | > 100 µM | > 100 µM | > 20 µM | > 100 µM | > 400 µM | > 100 µM | > 100 µM | > 79.6 µM | > 398 µM | > 100 µM | > 80 µM | > 80 µM | > 50 µM | > 50 µM | 
2 | Cc1cn(/C=C2\CC2(F)CO)c(=O)[nH]c1=O (stereo not given) | > 221 µM | > 221 µM | > 20 µM | > 100 µM | > 442 µM | > 100 µM | > 100 µM | > 20 µM | > 100 µM | > 400 µM | > 100 µM | > 100 µM | > 442 µM | > 442 µM | 40 µM | > 80 µM | > 80 µM | > 50 µM | > 50 µM | 
3 | Nc1nc2c(ncn2COCCO)c(=O)[nH]1 [ACYCLOVIR] |  | > 222 µM |  |  |  |  |  |  |  | > 444 µM |  |  |  |  | 10 µM |  |  |  |  | 5.3 µM
4 | Nc1nc2c(ncn2COC(CO)CO)c(=O)[nH]1 [GANCICLOVIR] |  |  |  |  |  |  |  |  |  |  | 2.1 µM | > 100 µM | 2.2 µM | > 392 µM |  |  |  |  | > 50 µM | 
5 | Nc1ccn([C@@H]2CS[C@H](CO)O2)c(=O)n1 [LAMIVUDINE] |  |  |  | > 100 µM |  |  |  |  |  |  |  |  |  |  |  |  |  |  |  | 
6 | Cc1cn([C@H]2C[C@H](N=[N+]=[N-])[C@@H](CO)O2)c(=O)[nH]c1=O [ZIDOVUDINE] |  |  |  |  |  | 0.02 µM | > 10 µM |  |  |  |  |  |  |  |  |  |  |  |  | 
